ChEMBL document CHEMBL4689842, “EUbOPEN Chemogenomics Library wave 1” (2021)

Test system: Fibroblast
Assay: Multiplex assay against human fibroblast
Assay type: toxicity, cell-based
Outline: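 Live cells were stained at seeding with Hoechst33342, BioTracker Green Microtubule Cytoskeleton Dye, MitoTracker Red and Annexin V Alexa Fluor 680. Following compound addition, they were imaged on a CQ1 microscope at 37°C and 5% CO2 and gated by CellPathfinder machine learning into Hoechst high-intensity objects or normal cells, with normal cells split into healthy, pyknosed or fragmented nuclei and pyknosed cells into mitotic or apoptotic. Tubulin, mitochondrial-mass and membrane-permeability phenotypes are per cents of healthy-nucleus cells.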

[1] = 12 h, 1 µM, compound concentration 1 uM, replicate 1
[2] = 12 h, 1 µM, compound concentration 1 uM, replicate 2
[3] = 12 h, 10 µM, compound concentration 10 uM, replicate 1
[4] = 12 h, 10 µM, compound concentration 10 uM, replicate 2
[5] = 24 h, 1 µM, compound concentration 1 uM, replicate 1
[6] = 24 h, 1 µM, compound concentration 1 uM, replicate 2
[7] = 24 h, 10 µM, compound concentration 10 uM, replicate 1
[8] = 24 h, 10 µM, compound concentration 10 uM, replicate 2
[9] = 48 h, 1 µM, compound concentration 1 uM, replicate 1
[10] = 48 h, 1 µM, compound concentration 1 uM, replicate 2
[11] = 48 h, 10 µM, compound concentration 10 uM, replicate 1
[12] = 48 h, 10 µM, compound concentration 10 uM, replicate 2

Cc1csc2c(N[C@@H](C)CN3CCN(S(=O)(=O)c4ccc(Cl)c(Cl)c4)CC3)ncnc12
Population Apoptotic (%) [1]: 56% | Population Fragmented Nuclei (%) [1]: 22% | Population Healthy Nuclei (%) [1]: 46% | Population Hoechst High Intensity Objects (%) [1]: 5% | Population Membrane Permeable-Phenotype (%) [1]: 33% | Population Mitochondria Different-Phenotype (%) [1]: 21% | Population Mitotic Cells (%) [1]: 43% | Population Normal (%) [1]: 94% | Population Pyknosed Nuclei (%) [1]: 31% | Population Tubulin-Different-Phenotype (%) [1]: 87% | Total Cell Count [1]: 149 | Population Apoptotic (%) [2]: 16% | Population Fragmented Nuclei (%) [2]: 5% | Population Healthy Nuclei (%) [2]: 84% | Population Membrane Permeable-Phenotype (%) [2]: 6% | Population Mitochondria Different-Phenotype (%) [2]: 33% | Population Mitotic Cells (%) [2]: 83% | Population Normal (%) [2]: 95% | Population Pyknosed Nuclei (%) [2]: 10% | Population Tubulin-Different-Phenotype (%) [2]: 47% | Total Cell Count [2]: 48 | Population Apoptotic (%) [3]: 52% | Population Fragmented Nuclei (%) [3]: 32% | Population Healthy Nuclei (%) [3]: 29% | Population Hoechst High Intensity Objects (%) [3]: 21% | Population Membrane Permeable-Phenotype (%) [3]: 23% | Population Mitochondria Different-Phenotype (%) [3]: 42% | Population Mitotic Cells (%) [3]: 47% | Population Normal (%) [3]: 78% | Population Pyknosed Nuclei (%) [3]: 38% | Population Tubulin-Different-Phenotype (%) [3]: 92% | Total Cell Count [3]: 113 | Population Apoptotic (%) [4]: 75% | Population Fragmented Nuclei (%) [4]: 12% | Population Healthy Nuclei (%) [4]: 67% | Population Hoechst High Intensity Objects (%) [4]: 4% | Population Membrane Permeable-Phenotype (%) [4]: 56% | Population Mitochondria Different-Phenotype (%) [4]: 98% | Population Mitotic Cells (%) [4]: 25% | Population Normal (%) [4]: 95% | Population Pyknosed Nuclei (%) [4]: 19% | Population Tubulin-Different-Phenotype (%) [4]: 98% | Total Cell Count [4]: 60 | Population Apoptotic (%) [5]: 59% | Population Fragmented Nuclei (%) [5]: 26% | Population Healthy Nuclei (%) [5]: 44% | Population Hoechst High Intensity Objects (%) [5]: 8% | Population Membrane Permeable-Phenotype (%) [5]: 19% | Population Mitochondria Different-Phenotype (%) [5]: 33% | Population Mitotic Cells (%) [5]: 40% | Population Normal (%) [5]: 91% | Population Pyknosed Nuclei (%) [5]: 29% | Population Tubulin-Different-Phenotype (%) [5]: 90% | Total Cell Count [5]: 156 | Population Apoptotic (%) [6]: 60% | Population Fragmented Nuclei (%) [6]: 11% | Population Healthy Nuclei (%) [6]: 73% | Population Hoechst High Intensity Objects (%) [6]: 4% | Population Membrane Permeable-Phenotype (%) [6]: 11% | Population Mitochondria Different-Phenotype (%) [6]: 25% | Population Normal (%) [6]: 95% | Population Pyknosed Nuclei (%) [6]: 14% | Population Tubulin-Different-Phenotype (%) [6]: 23% | Total Cell Count [6]: 64 | Population Apoptotic (%) [7]: 67% | Population Fragmented Nuclei (%) [7]: 36% | Population Healthy Nuclei (%) [7]: 24% | Population Hoechst High Intensity Objects (%) [7]: 23% | Population Membrane Permeable-Phenotype (%) [7]: 19% | Population Mitochondria Different-Phenotype (%) [7]: 71% | Population Mitotic Cells (%) [7]: 32% | Population Normal (%) [7]: 76% | Population Pyknosed Nuclei (%) [7]: 39% | Population Tubulin-Different-Phenotype (%) [7]: 80% | Total Cell Count [7]: 113 | Population Apoptotic (%) [8]: 80% | Population Fragmented Nuclei (%) [8]: 15% | Population Healthy Nuclei (%) [8]: 57% | Population Hoechst High Intensity Objects (%) [8]: 4% | Population Membrane Permeable-Phenotype (%) [8]: 80% | Population Mitochondria Different-Phenotype (%) [8]: 97% | Population Mitotic Cells (%) [8]: 19% | Population Normal (%) [8]: 95% | Population Pyknosed Nuclei (%) [8]: 26% | Population Tubulin-Different-Phenotype (%) [8]: 97% | Total Cell Count [8]: 72 | Population Apoptotic (%) [9]: 67% | Population Fragmented Nuclei (%) [9]: 22% | Population Healthy Nuclei (%) [9]: 53% | Population Hoechst High Intensity Objects (%) [9]: 9% | Population Membrane Permeable-Phenotype (%) [9]: 33% | Population Mitochondria Different-Phenotype (%) [9]: 17% | Population Mitotic Cells (%) [9]: 32% | Population Normal (%) [9]: 90% | Population Pyknosed Nuclei (%) [9]: 24% | Population Tubulin-Different-Phenotype (%) [9]: 96% | Total Cell Count [9]: 155 | Population Apoptotic (%) [10]: 100% | Population Fragmented Nuclei (%) [10]: 31% | Population Healthy Nuclei (%) [10]: 67% | Population Hoechst High Intensity Objects (%) [10]: 8% | Population Membrane Permeable-Phenotype (%) [10]: 9% | Population Mitochondria Different-Phenotype (%) [10]: 7% | Population Mitotic Cells (%) [10]: 0% | Population Normal (%) [10]: 91% | Population Pyknosed Nuclei (%) [10]: 0% | Population Tubulin-Different-Phenotype (%) [10]: 93% | Total Cell Count [10]: 123 | Population Apoptotic (%) [11]: 100% | Population Fragmented Nuclei (%) [11]: 33% | Population Healthy Nuclei (%) [11]: 37% | Population Hoechst High Intensity Objects (%) [11]: 40% | Population Membrane Permeable-Phenotype (%) [11]: 21% | Population Mitochondria Different-Phenotype (%) [11]: 56% | Population Mitotic Cells (%) [11]: 0% | Population Normal (%) [11]: 59% | Population Pyknosed Nuclei (%) [11]: 29% | Population Tubulin-Different-Phenotype (%) [11]: 82% | Total Cell Count [11]: 104 | Population Apoptotic (%) [12]: 57% | Population Fragmented Nuclei (%) [12]: 44% | Population Healthy Nuclei (%) [12]: 47% | Population Hoechst High Intensity Objects (%) [12]: 25% | Population Membrane Permeable-Phenotype (%) [12]: 2% | Population Mitochondria Different-Phenotype (%) [12]: 79% | Population Mitotic Cells (%) [12]: 42% | Population Normal (%) [12]: 75% | Population Pyknosed Nuclei (%) [12]: 7% | Population Tubulin-Different-Phenotype (%) [12]: 95% | Total Cell Count [12]: 120
